The source made the active and inactive calls. No cut-off for these calls is given here. Some results are limits rather than exact numbers.

The first experiment has as its system SW480. The experiment is described as follows: Cytotoxicity against human SW480 cells assessed growth inhibition at 40 uM after 48 hrs by MTS assay relative to control.
Conditions: not given
The experiment is classed as functional. In short, it runs like this:
(§1)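 Cultured in RPMI-1640 or DMEM with 10% FBS at 37 °C under 5% CO2. Cells seeded, given 12 h at 37 °C, then treated with compound at 40 μM for 48 h. Growth inhibition measured by MTS assay (formazan colorimetry).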
On the technique in general: Tetrazolium dyes change colour on reduction, which living cells bring about.
Regarding `CC1(C)[C@@H]2C[C@@H]3OC(=O)[C@@]45C[C@H](CC[C@H]4[C@]34C(O[C@@H](O)[C@H]14)O2)[C@](C)(O)C5=O`, the “growth inhibition (GI)” value is “inactive”.

A further experiment concerns SMMC-7721. The experiment is described as follows: (§2) Cytotoxicity against human SMMC7721 cells assessed growth inhibition at 40 uM after 48 hrs by MTS assay relative to control.
Conditions: not given
It counts as functional. In short, it runs like this: as §1
Turning to `CC1(C)[C@@H]2C[C@@H]3OC(=O)[C@@]45C[C@H](CC[C@H]4[C@]34C(O[C@@H](O)[C@H]14)O2)[C@](C)(O)C5=O`, the “growth inhibition (GI)” value is “inactive”.

Tested on in a further experiment: not listed separately
The experiment is described as §2. The experiment is classed as functional. The settings on record: SMMC-7721, 48 h, read-out: GI. In short, it runs like this: as §1
Consider `C=C1C(=O)[C@]23C[C@@H]1CC[C@H]2C12[C@H](OC)O[C@@H](O)[C@@H]1C(C)(C)CC[C@@H]2OC3=O` (stereo partly drawn), for which the inhibition of growth at 40 µM was above 50%.

As for `C=C1C(=O)[C@]23C[C@@H]1CC[C@H]2[C@@]12CO[C@@H](O)[C@@H]1C(C)(C)CC[C@@H]2OC3=O`, the inhibition of growth at 40 µM was above 50%.

The next experiment relates to SW480. The experiment is described as follows: Cytotoxicity against human SW480 cells assessed as cell viability after 48 hrs by MTS assay. It counts as functional, cell-based. To be noted: SW480, 48 h. In short, it runs like this: (§3)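 Cells grown in RPMI-1640 or DMEM with 10% FBS at 37 °C, 5% CO2. Seeded, incubated 12 h, then exposed to a range of concentrations in triplicate for 48 h. Viability read by MTS reduction to formazan. IC50 calculated by Reed and Muench method; cis-platin positive control.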
Take `C=C1C(=O)[C@]23C[C@@H]1CC[C@H]2C12[C@H](OC)O[C@@H](O)[C@@H]1C(C)(C)CC[C@@H]2OC3=O` (stereo partly drawn): the half-maximal inhibitory concentration (IC50) came to 4.6 µM.

Regarding `C=C1C(=O)[C@]23C[C@@H]1CC[C@H]2[C@@]12CO[C@@H](O)[C@@H]1C(C)(C)CC[C@@H]2OC3=O`, the concentration for half-maximal inhibition (IC50) turned out to be 1.7 µM.

As to `CC1(C)[C@@H]2C[C@@H]3OC(=O)[C@@]45C[C@H](CC[C@H]4[C@]34C(O[C@@H](O)[C@H]14)O2)[C@](C)(O)C5=O`, the IC50 is above 40 µM.

Tested on in another experiment: not listed separately
The experiment is described as follows: (§4) Cytotoxicity against human HL60 cells assessed growth inhibition at 40 uM after 48 hrs by MTS assay relative to control. It counts as functional. To be noted: HL-60, 48 h, read-out: GI. Summed up: as §1
In the case of `C=C1C(=O)[C@]23C[C@@H]1CC[C@H]2C12[C@H](OC)O[C@@H](O)[C@@H]1C(C)(C)CC[C@@H]2OC3=O` (stereo partly drawn), the inhibition of growth at 40 µM was above 50%.

With `C=C1C(=O)[C@]23C[C@@H]1CC[C@H]2[C@@]12CO[C@@H](O)[C@@H]1C(C)(C)CC[C@@H]2OC3=O`, the inhibition of growth at 40 µM is above 50%.

The subject of a further experiment is HL-60. The description is as §4. It counts as functional.
Conditions: not given
Summed up: as §1
For `CC1(C)[C@@H]2C[C@@H]3OC(=O)[C@@]45C[C@H](CC[C@H]4[C@]34C(O[C@@H](O)[C@H]14)O2)[C@](C)(O)C5=O`, the “growth inhibition (GI)” value was “inactive”.

The subject of the next experiment is A549. The experiment is described as follows: Cytotoxicity against human A549 cells assessed as cell viability after 48 hrs by MTS assay. The experiment is classed as functional, cell-based. To be noted: A549, 48 h. Summed up:
as §3
As to `C=C1C(=O)[C@]23C[C@@H]1CC[C@H]2C12[C@H](OC)O[C@@H](O)[C@@H]1C(C)(C)CC[C@@H]2OC3=O` (stereo partly drawn), the IC50 came out at 3.4 µM.

As to `C=C1C(=O)[C@]23C[C@@H]1CC[C@H]2[C@@]12CO[C@@H](O)[C@@H]1C(C)(C)CC[C@@H]2OC3=O`, the IC50 was 2.1 µM.

As to `CC1(C)[C@@H]2C[C@@H]3OC(=O)[C@@]45C[C@H](CC[C@H]4[C@]34C(O[C@@H](O)[C@H]14)O2)[C@](C)(O)C5=O`, the 50% inhibitory concentration (IC50) is above 40 µM.

In the next experiment the test system is A549. The experiment is described as follows: Cytotoxicity against human A549 cells assessed growth inhibition at 40 uM after 48 hrs by MTS assay relative to control. The experiment is classed as functional.
Conditions: not given
Summed up: as §1
As to `CC1(C)[C@@H]2C[C@@H]3OC(=O)[C@@]45C[C@H](CC[C@H]4[C@]34C(O[C@@H](O)[C@H]14)O2)[C@](C)(O)C5=O`, the “growth inhibition (GI)” value was “inactive”.

The same experiment, now with this note: A549, 48 h, read-out: GI.
On to `C=C1C(=O)[C@]23C[C@@H]1CC[C@H]2C12[C@H](OC)O[C@@H](O)[C@@H]1C(C)(C)CC[C@@H]2OC3=O` (stereo partly drawn), for which the inhibition of growth at 40 µM is above 50%.

Turning to `C=C1C(=O)[C@]23C[C@@H]1CC[C@H]2[C@@]12CO[C@@H](O)[C@@H]1C(C)(C)CC[C@@H]2OC3=O`, the inhibition of growth at 40 µM is above 50%.

Tested on in a further experiment: not listed separately
In words: Cytotoxicity against human SMMC7721 cells assessed as cell viability after 48 hrs by MTS assay. The experiment is classed as functional, cell-based. To be noted: SMMC-7721, 48 h. In short, it runs like this:
as §3
Consider `C=C1C(=O)[C@]23C[C@@H]1CC[C@H]2C12[C@H](OC)O[C@@H](O)[C@@H]1C(C)(C)CC[C@@H]2OC3=O` (stereo partly drawn), for which the IC50 was found to be 5 µM.

For the molecule `C=C1C(=O)[C@]23C[C@@H]1CC[C@H]2[C@@]12CO[C@@H](O)[C@@H]1C(C)(C)CC[C@@H]2OC3=O`, the IC50 stood at 3.3 µM.

Regarding `CC1(C)[C@@H]2C[C@@H]3OC(=O)[C@@]45C[C@H](CC[C@H]4[C@]34C(O[C@@H](O)[C@H]14)O2)[C@](C)(O)C5=O`, the half-maximal inhibitory concentration (IC50) is above 40 µM.

The test system of a further experiment is RAW264.7. The experiment is described as follows: Inhibition of LPS-induced NO production in mouse RAW264.7 cells at 25 uM preincubated with compound followed by LPS challenge measured after 18 hrs by Griess method. It counts as functional, cell-based.
Conditions: not given
In short, it runs like this:
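RAW264.7 macrophages seeded at 2 × 10^5 cells/well and treated with serial compound dilutions (maximum 25 μM), then stimulated with LPS 1 μg/mL for 18 h. Supernatant nitrite measured with Griess reagents, absorbance 550 nm. MG-132 positive control. Viability checked in parallel by MTT to exclude cytotoxic interference.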
(In general: Griess reagent forms a coloured azo dye with nitrite.)
`C=C1C(=O)[C@]23C[C@@H]1CC[C@H]2C12[C@H](OC)O[C@@H](O)[C@@H]1C(C)(C)CC[C@@H]2OC3=O` (stereo partly drawn): the IC50 came to 1.56 µM.

Regarding `C=C1C(=O)[C@]23C[C@@H]1CC[C@H]2[C@@]12CO[C@@H](O)[C@@H]1C(C)(C)CC[C@@H]2OC3=O`, the concentration for half-maximal inhibition (IC50) worked out at 0.74 µM.

A further experiment deals with MCF7. The experiment is described as follows: Cytotoxicity against human MCF7 cells assessed growth inhibition at 40 uM after 48 hrs by MTS assay relative to control. It counts as functional.
Conditions: not given
In short, it runs like this:
as §1
Take `CC1(C)[C@@H]2C[C@@H]3OC(=O)[C@@]45C[C@H](CC[C@H]4[C@]34C(O[C@@H](O)[C@H]14)O2)[C@](C)(O)C5=O`: the “growth inhibition (GI)” value was “inactive”.

A further experiment relates to MCF7. In words: Cytotoxicity against human MCF7 cells assessed as cell viability after 48 hrs by MTS assay. The experiment is classed as functional, cell-based. To be noted: MCF7, 48 h. Summed up: as §3
Turning to `C=C1C(=O)[C@]23C[C@@H]1CC[C@H]2C12[C@H](OC)O[C@@H](O)[C@@H]1C(C)(C)CC[C@@H]2OC3=O` (stereo partly drawn), the IC50 amounted to 3.2 µM.

As to `C=C1C(=O)[C@]23C[C@@H]1CC[C@H]2[C@@]12CO[C@@H](O)[C@@H]1C(C)(C)CC[C@@H]2OC3=O`, the half-inhibitory concentration (IC50) is 3.4 µM.

With `CC1(C)[C@@H]2C[C@@H]3OC(=O)[C@@]45C[C@H](CC[C@H]4[C@]34C(O[C@@H](O)[C@H]14)O2)[C@](C)(O)C5=O`, the IC50 was above 40 µM.

Tested on in a further experiment: not listed separately
In words: Cytotoxicity against human HL60 cells assessed as cell viability after 48 hrs by MTS assay. It counts as functional, cell-based. The settings on record: HL-60, 48 h. Summed up: as §3
`C=C1C(=O)[C@]23C[C@@H]1CC[C@H]2C12[C@H](OC)O[C@@H](O)[C@@H]1C(C)(C)CC[C@@H]2OC3=O` (stereo partly drawn): the half-inhibitory concentration (IC50) stood at 3.2 µM.

Regarding `C=C1C(=O)[C@]23C[C@@H]1CC[C@H]2[C@@]12CO[C@@H](O)[C@@H]1C(C)(C)CC[C@@H]2OC3=O`, the concentration for half-maximal inhibition (IC50) amounted to 2.1 µM.

On to `CC1(C)[C@@H]2C[C@@H]3OC(=O)[C@@]45C[C@H](CC[C@H]4[C@]34C(O[C@@H](O)[C@H]14)O2)[C@](C)(O)C5=O`, for which the IC50 is above 40 µM.

By IC50 is commonly meant the concentration at which inhibition is half-maximal.

The record behind these values is ChEMBL document CHEMBL3779809, “Bioactive Enmein-Type ent-Kaurane Diterpenoids from Isodon phyllostachys” (J Nat Prod, 2016).
